Values after ≈ are worked out from the molar mass of the structure shown.
Tests used:
[1] = tested on: Trichophyton rubrum; test: Antifungal activity against Trichophyton rubrum ATCC 10218 by CLSI method; format: functional, organism-based
How it was run: (§1)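 Growth scraped from 1- to 6-week-old potato dextrose slants and filtered through Miracloth. Diluted in 5% Alamar blue-RPMI 1640 (MOPS pH 7.0) to 2.7 × 10⁴ CFU/ml. Eleven twofold dilutions in duplicate. Fluorescence at 544 nm excitation/590 nm emission read before and after 35°C, 5 days. IC50 fitted from percent growth. MIC taken as no detectable growth; MFC from clear or blue wells plated on PD agar.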

[2] = tested on: Trichophyton rubrum; test: Antifungal activity against Trichophyton rubrum ATCC MYA-4438 by CLSI method; format: functional, organism-based; how it was run: as §1
[3] = tested on: Trichophyton mentagrophytes; test: Antifungal activity against Trichophyton mentagrophytes ATCC 9533 by CLSI method; format: functional, organism-based; how it was run: as §1
[4] = tested on: Trichophyton mentagrophytes; test: Antifungal activity against Trichophyton mentagrophytes ATCC MYA-4439 by CLSI method; format: functional, organism-based; how it was run: as §1
[5] = tested on: Cryptococcus neoformans; test: Antifungal activity against Cryptococcus neoformans ATCC 66031 after 72 hrs by CLSI method; format: functional, organism-based; details: ATCC 66031, 72 h
How it was run: (§2)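 SD broth replaced RPMI because growth in RPMI was poor; other CLSI conditions were kept. Inoculum was 1.5 × 10³ CFU/ml from colonies on SD agar, checked by plating. Twofold serial dilutions (11 concentrations) in 20% DMSO-saline were tested in duplicate. OD530 was read before and after incubation at 35°C for 72 h. Percent growth gave IC50; the MIC is the lowest concentration with no detectable growth.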

[6] = tested on: Cryptococcus neoformans; test: Antifungal activity against Cryptococcus neoformans ATCC 90113 after 72 hrs by CLSI method; format: functional, organism-based; details: ATCC 90113, 72 h; how it was run: as §2
[7] = tested on: Candida tropicalis; test: Antifungal activity against Candida tropicalis ATCC 750 after 48 hrs by CLSI method; format: functional, organism-based; details: ATCC 750, 48 h
How it was run: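 Yeast suspensions made from 3-5 colonies off 24-72 h SD agar plates in saline. They were diluted by OD630 standard curve in RPMI 1640 (0.2% dextrose, 0.03% glutamine, 0.165 M MOPS, pH 7.0) to 1.5 × 10³ CFU/ml. Twofold dilutions (11 concentrations, 20% DMSO-saline) run in duplicate. OD530 read before and after 35°C, 48 h. Line values are top test concentrations; no-growth endpoints give MIC/MFC.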

[8] = tested on: Pichia kudriavzevii; test: Antifungal activity against Candida krusei ATCC 6258 after 48 hrs by CLSI method; format: functional, organism-based; details: ATCC 6258, 48 h
How it was run: (§3)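 Candida inocula came from 24–72-h SD agar colonies suspended in saline. They were diluted by OD630 standard curve into RPMI 1640 (0.2% dextrose, 0.03% glutamine, 0.165 M MOPS, pH 7.0) to 1.5 × 10³ CFU/ml. Compounds were run as 11 twofold dilutions in 20% DMSO-saline, in duplicate, at 35°C for 48 h, with OD530 read before and after. Percent growth at the top concentration, IC50, MIC, and MFC (SD agar plating) were derived.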

[9] = tested on: Nakaseomyces glabratus; test: Antifungal activity against Candida glabrata ATCC 90030 after 48 hrs by CLSI methodCandida glabrata; format: functional, organism-based; details: ATCC 90030, 48 h; how it was run: as §3
[10] = tested on: Candida albicans; test: Antifungal activity against Fluconazole resistant Candida albicans clinical isolate 17 after 48 hrs by CLSI method; format: functional, organism-based
How it was run: (§4)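 CLSI broth microdilution. Colonies from 24–72 h SD agar suspended in saline and sized by OD630 standard curve. Inoculum 1.5 × 10³ CFU/ml (final) in RPMI 1640 (0.2% dextrose, 0.03% glutamine, 0.165 M MOPS, pH 7.0). Twofold dilutions (11 levels) from 20% DMSO-saline, in duplicate. 35°C for 48 h, OD530 read before and after. IC50 fitted from % growth. MIC: no detectable growth. MFC: subculture onto SD agar.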

[11] = tested on: Candida albicans; test: Antifungal activity against Fluconazole resistant Candida albicans clinical isolate 1 after 48 hrs by CLSI method; format: functional, organism-based; how it was run: as §4
[12] = tested on: Candida albicans; test: Antifungal activity against Candida albicans ATCC 200955 after 48 hrs by CLSI method; format: functional, organism-based; details: ATCC 200955, 48 h; how it was run: as §4
[13] = tested on: Candida albicans; test: Antifungal activity against Candida albicans ATCC 90028 after 48 hrs by CLSI method; format: functional, organism-based; details: ATCC 90028, 48 h; how it was run: as §4
[14] = tested on: Candida albicans; test: Antifungal activity against Candida albicans ATCC 32354 after 48 hrs by CLSI method; format: functional, organism-based; details: ATCC 32354, 48 h; how it was run: as §4
[15] = tested on: SK-MEL; test: Cytotoxicity against human SK-MEL cells up to 32 uM by neutral red method; format: cell-based
How it was run: (§5)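 Neutral red uptake cytotoxicity, top concentration 32 μM.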

[16] = tested on: KB; test: Cytotoxicity against human KB cells up to 32 uM by neutral red method; format: cell-based; how it was run: as §5
[17] = tested on: BT-549; test: Cytotoxicity against human BT549 cells up to 32 uM by neutral red method; format: cell-based; how it was run: as §5
[18] = tested on: SK-OV-3; test: Cytotoxicity against human SKOV3 cells up to 32 uM by neutral red method; format: cell-based; how it was run: as §5
[19] = tested on: Vero; test: Cytotoxicity against African green monkey Vero cells up to 32 uM by neutral red method; format: cell-based; details: chlorocebus sabaeus; how it was run: as §5
[20] = tested on: LLC-PK1; test: Cytotoxicity against pig LLC-PK1 cells up to 32 uM by neutral red method; format: cell-based, Sus scrofa; how it was run: as §5
[21] = tested on: Candida albicans; test: Antifungal activity against Candida albicans ATCC 14053 after 48 hrs by CLSI method; format: functional, organism-based; details: ATCC 14053, 48 h; how it was run: as §4
[22] = tested on: Candida albicans; test: Antifungal activity against Candida albicans ATCC 60193 after 48 hrs by CLSI method; format: functional, organism-based; details: ATCC 60193, 48 h; how it was run: as §4
[23] = tested on: Aspergillus niger; test: Antifungal activity against Aspergillus niger ATCC 16404 after 48 h by CLSI method; details: ATCC 16404, 48 h
[24] = tested on: Aspergillus fumigatus; test: Antifungal activity against Aspergillus fumigatus ATCC 204305 after 48 h by CLSI method; details: ATCC 204305, 48 h
[25] = tested on: Aspergillus fumigatus; test: Antifungal activity against Aspergillus fumigatus ATCC 90906 after 48 h by CLSI method; details: ATCC 90906, 48 h

Compound	IC50 [1] [µM]	MFC [1] [µM]	MIC [1] [µM]	IC50 [2] [nM]	MIC [2] [µM]	IC50 [3] [nM]	MFC [3] [µM]	MIC [3] [µM]	IC50 [4] [nM]	MFC [4] [µM]	MIC [4] [µM]	IC50 [5] [nM]	IC50 [7] [µM]	IC50 [8] [nM]	MIC [8] [µM]	IC50 [10] [µM]	MIC [10] [µM]	IC50 [12] [µM]	IC50 [13] [µM]	IC50 [14] [µM]	also measured
CCCCCCCCCCC#CCCCCC(=O)O	6.5	23.5 (≈ 6.26 µg/mL)	17.6 (≈ 4.69 µg/mL)	4100	29.3 (≈ 7.81 µg/mL)	3700	11.7 (≈ 3.12 µg/mL)	7.3 (≈ 1.94 µg/mL)	3000	5.9 (≈ 1.57 µg/mL)	5.9 (≈ 1.57 µg/mL)	1200	49.1	1900	4.4 (≈ 1.17 µg/mL)	18.8	70.4 (≈ 18.8 µg/mL)	66.7	95.4	188	MIC [5]: 188 µM (≈ 50 µg/mL); IC50 [6]: > 188 µM; IC50 [9]: > 188 µM; IC50 [11]: 82.2 µM; Activity [15]: Non-toxic; Activity [16]: Non-toxic; Activity [17]: Non-toxic; Activity [18]: Non-toxic; Activity [19]: Non-toxic; Activity [20]: Non-toxic; IC50 [21]: > 188000 nM; IC50 [22]: 150 µM; IC50 [23]: > 188 µM; IC50 [24]: 36.6 µM; MIC [24]: 141 µM (≈ 37.5 µg/mL)
CCCCCCCCCCCCC#CCCCCC(=O)O [6-NONADECYNOIC ACID]	1	5.3 (≈ 1.56 µg/mL)	2 (≈ 0.589 µg/mL)	600	3.3 (≈ 0.972 µg/mL)	900	2.7 (≈ 0.795 µg/mL)	2 (≈ 0.589 µg/mL)	400	0.7 (≈ 0.206 µg/mL)	0.7 (≈ 0.206 µg/mL)	1100	5.2	4100	10.6 (≈ 3.12 µg/mL)	1.5	8 (≈ 2.36 µg/mL)	0.9	1.3	1.6	MIC [11]: 2.7 µM (≈ 0.795 µg/mL); MIC [12]: 1.3 µM (≈ 0.383 µg/mL); MIC [13]: 2.7 µM (≈ 0.795 µg/mL); MIC [14]: 8 µM (≈ 2.36 µg/mL); Activity [15]: Non-toxic; Activity [16]: Non-toxic; Activity [17]: Non-toxic; Activity [18]: Non-toxic; Activity [19]: Non-toxic; Activity [20]: Non-toxic; IC50 [21]: 800 nM; MFC [21]: 2.7 µM (≈ 0.795 µg/mL); MIC [21]: 1.3 µM (≈ 0.383 µg/mL); IC50 [22]: 1.6 µM; MIC [22]: 2.7 µM (≈ 0.795 µg/mL); IC50 [25]: 1400 nM; MIC [25]: 6.6 µM (≈ 1.94 µg/mL); IC50 [24]: 1.1 µM; MIC [24]: 2.7 µM (≈ 0.795 µg/mL)
